Experimental data taken from ChEMBL document CHEMBL4138050, “Discovery of selective cystathionine β-synthase inhibitors by high-throughput screening with a fluorescent thiol probe” (Medchemcomm, 2017).
Calls of active or inactive are those of the source. The calls are words filed in the database; no cut-off is given here.

Columns and labels:
[1] = target: T1, Cystathionine beta-synthase (Homo sapiens, UniProt P35520); assay: Inhibition of full-length GST-fused human CBS using cysteine/homocysteine as substrate assessed as decrease in H2S production preincubated for 3 mins in presence of homocysteine and lead nitrate followed by cysteine addition
T1 sequence (P35520 whole entry): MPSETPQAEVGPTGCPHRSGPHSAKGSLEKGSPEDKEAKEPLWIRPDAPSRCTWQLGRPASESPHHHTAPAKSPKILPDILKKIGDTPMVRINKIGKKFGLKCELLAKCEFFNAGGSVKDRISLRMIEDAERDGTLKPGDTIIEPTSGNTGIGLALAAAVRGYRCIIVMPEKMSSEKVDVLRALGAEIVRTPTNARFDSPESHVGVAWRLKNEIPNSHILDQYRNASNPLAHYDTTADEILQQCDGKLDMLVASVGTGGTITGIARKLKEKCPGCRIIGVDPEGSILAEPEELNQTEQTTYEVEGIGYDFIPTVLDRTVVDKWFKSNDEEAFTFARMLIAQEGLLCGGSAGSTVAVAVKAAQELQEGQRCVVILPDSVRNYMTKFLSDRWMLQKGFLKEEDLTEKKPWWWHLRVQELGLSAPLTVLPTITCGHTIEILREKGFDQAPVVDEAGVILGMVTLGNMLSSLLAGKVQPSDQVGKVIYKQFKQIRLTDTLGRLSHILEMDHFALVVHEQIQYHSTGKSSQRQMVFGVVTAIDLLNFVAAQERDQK
Outline: (§1)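 The H2S-producing activity of the purified human enzyme was measured with cysteine and homocysteine as substrates in 50 mM HEPES, pH 7.4, with 0.4 mM lead nitrate (lead sulfide read-out).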

[2] = target: T2, Cystathionine gamma-lyase (Homo sapiens, UniProt P32929); assay: Inhibition of N-terminal His-tagged CSE extracted from human HepG2 cells expressed in Escherichia coli BL21 (DE3) using cysteine as substrate assessed as decrease in H2S production preincubated for 3 mins in presence of lead nitrate followed by cysteine addition; outline: as §1
[3] = target: T3, Cystathionine beta-synthase (Homo sapiens) (UniProt P35520); assay: Reversible inhibition of full-length GST-fused human CBS using cysteine/homocysteine as substrate assessed as decrease in H2S production at 100 uM preincubated for 1 hr followed by ultrafiltration for 5 times
T3 sequence (whole entry): T1 sequence (P35520 whole entry)

HT-29 = assay: Antiproliferative activity against human HT-29 cells assessed as decrease in cell viability after 24 hrs by CCK8 assay; format: functional, cell-based; settings: HT-29, 24 h
Outline: (§2)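 Viability of HT29 colon cancer cells and of NCM356 normal colon mucosal epithelial cells was measured across a concentration range and expressed relative to the control group. IC50 was taken from the dose–response curve. For HT29, values are means ± SD with n = 6.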

[4] = Antiproliferative activity against human NCM356 cells assessed as decrease in cell viability after 24 hrs by CCK8 assay; format: cell-based; outline: as §2
[5] = Selectivity index, ratio of IC50 for human NCM356 cells to IC50 for human HT-29 cells; format: toxicity; settings: NCM356 cells versus HT-29 cells
Homo sapiens = species: Homo sapiens; assay: Selectivity ratio of IC50 for N-terminal His-tagged CSE extracted from human HepG2 cells expressed in Escherichia coli BL21 (DE3) using cysteine as substrate assessed as decrease in H2S production to IC50 for full-length GST-fused human CBS using cysteine/homocysteine as substrate assessed as decrease in H2S production
[6] = target: T1, Cystathionine beta-synthase; assay: Inhibition of full-length GST-fused human CBS using methylcysteine as substrate measured for 10 mins by CPM probe-based fluorescence assay
Outline: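 Enzyme source: full-length wild-type hCBS, 2 μg per reaction. Substrate: 10 mM methylcysteine. Buffer: 50 mM HEPES, pH 7.4, with 15 μM CPM thiol probe. Read-out: CH3SH release, followed as fluorescence at 460 nm (excitation 400 nm) over 600 s. Screening positive control: 100 μM AOAA. Secondary screen: compounds at 50 μM.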

[7] = target: T2, Cystathionine gamma-lyase; assay: Inhibition of N-terminal His-tagged CSE extracted from human HepG2 cells expressed in Escherichia coli BL21 (DE3) using methylcysteine as substrate measured for 10 mins by CPM probe-based fluorescence assay
Outline: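 Methanethiol release by purified human CSE was monitored continuously with 10 mM methylcysteine as substrate in 50 mM HEPES, pH 7.4. Thiol was trapped by the CPM fluorescent probe and read at 460 nm (excitation 400 nm). IC50 was taken from the dose–response curve.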

T2 sequence (P32929 whole entry, the tested form may be a part): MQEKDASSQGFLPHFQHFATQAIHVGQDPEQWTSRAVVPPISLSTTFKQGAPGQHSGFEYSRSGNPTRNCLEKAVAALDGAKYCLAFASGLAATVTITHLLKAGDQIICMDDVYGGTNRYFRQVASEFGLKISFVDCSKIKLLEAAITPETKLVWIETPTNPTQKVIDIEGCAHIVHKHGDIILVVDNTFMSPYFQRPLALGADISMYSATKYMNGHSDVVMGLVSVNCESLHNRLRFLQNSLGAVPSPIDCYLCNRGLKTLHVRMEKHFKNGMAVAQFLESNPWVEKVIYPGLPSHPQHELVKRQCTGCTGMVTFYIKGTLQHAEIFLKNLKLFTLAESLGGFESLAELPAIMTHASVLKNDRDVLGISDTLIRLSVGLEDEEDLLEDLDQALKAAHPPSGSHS

C[C@@H]1O[C@@H](Oc2c(-c3ccc(O)cc3)oc3cc(O)cc(O)c3c2=O)[C@H](OC(=O)/C=C\c2ccc(O)cc2)[C@H](O)[C@H]1OC(=O)/C=C\c1ccc(O)cc1
IC50 [1]: 6.2 µM | IC50 [2]: > 400 µM | inhibition [3]: Active | IC50 (HT-29): 1.5 to 13.5 µM

O=c1c(O)c(-c2cc(O)c(O)c(O)c2)oc2cc(O)cc(O)c12 [MYRICETIN]
IC50 [1]: 18.8 µM | inhibition [2]: Active | inhibition [3]: Active

COc1ccc([C@H]2Oc3cc(O)cc(O)c3C(=O)[C@@H]2[C@H]2C(=O)c3c(O)cc(O)cc3O[C@@H]2c2ccc(O)cc2)cc1 [SIKOKIANIN C]
IC50 [1]: 9.2 µM | IC50 [2]: > 400 µM | inhibition [3]: Active | IC50 (HT-29): 1.5 µM | IC50 [4]: 19 µM | selectivity ratio [5]: 10

Oc1ccc(-c2oc3cc(O)cc4c3c2-c2cc(O)cc3c2[C@H](c2cc(O)cc5c2[C@@H]4[C@H](c2ccc(O)cc2)O5)[C@@H](c2ccc(O)cc2)O3)cc1
IC50 [1]: 5.9 µM | inhibition [2]: Active | inhibition [3]: Active

Oc1cc(O)cc(CCC/C=C\CCCCCCCCCc2cc(O)cc(O)c2)c1
IC50 [1]: 7.4 µM | Ratio IC50 (Homo sapiens): > 10 | inhibition [3]: Active

COc1ccc(-c2cc(=O)c3c(O)cc(O)c(-c4cc(-c5cc(=O)c6c(O)cc(O)cc6o5)ccc4O)c3o2)cc1 [PODOCARPUSFLAVONE A]
IC50 [1]: 8.9 µM | IC50 [2]: > 400 µM | inhibition [3]: Active | IC50 (HT-29): 7.9 µM | IC50 [4]: 36 µM | selectivity ratio [5]: 5

Cc1cc(O)c2c(=O)c3c(O)cc(O)c4c5c(O)cc(O)c6c(=O)c7c(O)cc(C)c8c1c2c(c34)c(c78)c65 [HYPERICIN]
IC50 [1]: 3.1 µM | Ratio IC50 (Homo sapiens): > 10 | inhibition [3]: Active

NOCC(=O)O [CARBOXYMETHOXYLAMINE]
IC50 [6]: 1 µM | IC50 [7]: 0.57 µM | IC50 [1]: 4 µM | IC50 [2]: 4 µM | IC50 (HT-29): 140 µM | IC50 [4]: 800 µM

O=C(CCCCCCCCc1ccccc1)c1c(O)cc(O)cc1O
IC50 [1]: 8.1 µM | Ratio IC50 (Homo sapiens): > 10 | inhibition [3]: Active

O=c1cc(-c2ccc(O)cc2)oc2c(-c3c(O)cc(O)c4c(=O)cc(-c5ccc(O)cc5)oc34)c(O)cc(O)c12 [CUPRESSUFLAVONE]
IC50 [1]: 11.5 µM | IC50 [2]: > 400 µM | inhibition [3]: Active | IC50 (HT-29): ≥ 50 µM
